Compound activity deposited in PubChem BioAssay by Broad Institute.
Sampled rows, rich in hits. Any-hit rate of the full collection: about 5.8%.
IDH1 mut inh = IDH1 R132H (human) inhibition | O75874 | IDH1 R132H reductase, diaphorase/resazurin fluorescence, 60 min | inhibition, % at 10 µM | 70,000 tested, 0.18% active; in the data active = inhibition above about 34%; inconclusive = no clear call, values can overlap the other calls; inactive = below about 11%
Target sequence (O75874 whole entry R132H): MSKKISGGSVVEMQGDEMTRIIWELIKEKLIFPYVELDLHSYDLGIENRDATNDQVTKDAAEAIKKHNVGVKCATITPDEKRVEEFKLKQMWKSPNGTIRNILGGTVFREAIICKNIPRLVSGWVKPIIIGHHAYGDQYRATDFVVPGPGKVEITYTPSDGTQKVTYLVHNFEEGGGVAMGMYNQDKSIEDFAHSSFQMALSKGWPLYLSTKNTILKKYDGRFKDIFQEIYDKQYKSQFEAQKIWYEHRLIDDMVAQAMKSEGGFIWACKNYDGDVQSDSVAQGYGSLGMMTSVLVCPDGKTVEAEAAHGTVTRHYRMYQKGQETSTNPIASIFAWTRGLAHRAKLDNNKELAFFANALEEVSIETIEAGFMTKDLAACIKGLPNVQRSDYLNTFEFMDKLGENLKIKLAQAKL
GASC1 inh = blocks human GASC-1 (KDM4C) demethylase activity; 96,000 tested, 0.15% active; inhibition, % at 12.5 µM; Q9H3R0; GST-KDM4C 2-372, H3K9me3 peptide, LANCE TR-FRET;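 active = mean replicate inhibition above about 25%, with at least 55% of replicates also reaching it, limit read from the data, passing the limit was not always enough; inconclusive = only one of those two conditions met; inactive = neither condition met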
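material = GST-tagged GASC-1 (JMJD2C) catalytic fragment, aa 2-372 | amount = enzyme final amount 10 nM | medium = HEPES buffer, pH 7.5, plus ascorbate | also added = H3K9me3 peptide substrate, Fe(II), 2-oxoglutarate | dosing = single dose | times = 30 min demethylation and 1 h detection at room temperature | detection = LANCE TR-FRET | read-out basis = Fall in 671/618 emission ratio as inhibition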
Pf Dd2 inh = inhibitors of Plasmodium falciparum Dd2 growth; activity change, % at 10 µM; 94,000 tested, 2.3% active; P. falciparum Dd2 growth, SYBR Green, 72 h; hits give low values; AID 1159554; in the data active = activity change below about -80%; inconclusive = no clear call, values can overlap the other calls
T cruzi growth-1 = blocks T. cruzi growth in NIH3T3 culture. T. cruzi beta-gal in NIH3T3, GalScreen luminescence, 90 h. inhibition, % at 8.34 µM. 77,000 tested, 5.9% active. AID 624255;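 active = mean inhibition above about 93%, with at least 55% of replicates each passing it, limit read from the data, passing the limit was not always enough; inconclusive = only one of those two conditions holds; inactive = neither condition holds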
T cruzi growth-2 = Trypanosoma cruzi proliferation inhibition | T. cruzi beta-gal in NIH3T3, GalScreen luminescence, 90 h | shares compounds with T cruzi growth-1 | 5,600 tested, 72% active | AID 651739 | inhibition, % at 8.35 µM;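 active = mean replicate inhibition above about 95% and at least 55% of replicates individually reaching it, limit read from the data; inconclusive = only one of the two criteria is met; inactive = neither criterion is met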
T cruzi growth-3 = Trypanosoma cruzi proliferation inhibition; T. cruzi beta-gal in NIH3T3, GalScreen luminescence, 90 h; inhibition, % at 2.09 µM; shares compounds with T cruzi growth-1; 5,600 tested, 21% active;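 active = mean inhibition above about 95%, with at least 55% of replicates also reaching it, limit read from the data; inconclusive = meets just one of the two conditions; inactive = meets neither condition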
NIH3T3 tox = kills mouse NIH/3T3 fibroblasts | AID 651742 | 5,600 tested, 14% active | cytotoxicity (signal decrease), % at 8.35 µM | shares compounds with T cruzi growth-1 | NIH/3T3 viability, CellTiter-Glo ATP luminescence, 90 h;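 active = mean signal decrease across replicates above about 35% based on untreated-well scatter, with enough replicates individually passing, limit read from the data; inconclusive = no rule stated though some were filed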
3T3 cytotox 2 = cytotoxicity in mouse NIH/3T3 fibroblasts; shares compounds with T cruzi growth-1; NIH/3T3 viability, CellTiter-Glo ATP luminescence, 90 h; inhibition, % at 24.9 µM; 5,600 tested, 56% active; AID 651744;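 active = mean loss of cell viability signal at or above a set limit, and enough replicates individually reaching it; inconclusive = meets only the mean limit or only the replicate share; inactive = meets neither condition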
Hits are given with their value.

Results for COc1ccc2c3c(n(C)c2c1)[C@H](CO)N(C(=O)CN(C)C)CC31CN(Cc2cccnc2)C1 ?
GASC1 inh: inactive; Pf Dd2 inh: inconclusive

How did CS(=O)(=O)N(CC(=O)Nc1ccc(C(F)(F)F)cc1)c1ccc(F)cc1 do in these assays?
IDH1 mut inh: inactive

Results for CC(=O)OC1CC2(C)C(CCC3C4(C)CCC(=O)C(C)C4C(O)C(=O)C32C)/C1=C(\CCC=C(C)C)C(=O)O (stereo not given) ?
IDH1 mut inh: inactive

What do the screens show for `C[C@H](CO)N1C[C@H](C)[C@@H](CN(C)S(=O)(=O)c2ccccc2)Oc2c(NC(=O)Nc3cccc4ccccc34)cccc2C1=O`?
GASC1 inh: inactive; Pf Dd2 inh: inactive; T cruzi growth-1: inactive

How did CN1c2ccc(-c3cccc(F)c3)cc2[C@@H]2[C@@H](CCN2S(=O)(=O)c2cccc(F)c2)[C@@H]1CO do in these assays?
GASC1 inh: inactive; Pf Dd2 inh: inactive; T cruzi growth-1: 102; T cruzi growth-2: 98; T cruzi growth-3: inactive; NIH3T3 tox: 59; 3T3 cytotox 2: 105

Results for Cn1cnc(S(=O)(=O)N2CC[C@@H]3[C@@H](CO)Nc4ccc(-c5cccc(F)c5)cc4[C@@H]32)c1 ?
GASC1 inh: inactive; Pf Dd2 inh: inactive; T cruzi growth-1: 102.7; T cruzi growth-2: 103.1; T cruzi growth-3: inactive; NIH3T3 tox: inactive; 3T3 cytotox 2: inactive

How did C[C@H]1CN([C@@H](C)CO)C(=O)c2ccccc2-c2ccccc2CO[C@@H]1CN(C)Cc1ccncc1 do in these assays?
IDH1 mut inh: inactive; GASC1 inh: inactive; Pf Dd2 inh: inactive; T cruzi growth-1: inconclusive; T cruzi growth-2: inactive; T cruzi growth-3: inactive; NIH3T3 tox: inactive; 3T3 cytotox 2: inactive

What do the screens show for `COc1ccc([N+](=O)[O-])cc1NC(=O)CN(c1ccc(C)cc1C)S(C)(=O)=O`?
IDH1 mut inh: inactive

What do the screens show for `CNC[C@H]1Oc2cc(C#Cc3ccc(F)cc3)ccc2S(=O)(=O)N([C@H](C)CO)C[C@@H]1C`?
IDH1 mut inh: inactive; GASC1 inh: inactive; Pf Dd2 inh: inactive

Results for Cc1ccc(S(=O)(=O)N2C[C@H](O)COC[C@@H]3O[C@@H](CC(=O)N[C@@H]4CCN(Cc5ccccc5)C4)CC[C@H]32)cc1 ?
GASC1 inh: inactive; Pf Dd2 inh: inactive; T cruzi growth-1: inactive

Results for C[C@H]1CN([C@@H](C)CO)C(=O)c2cccc(NC(=O)Nc3ccc(C(F)(F)F)cc3)c2O[C@H]1CN(C)S(=O)(=O)c1cccs1 ?
IDH1 mut inh: inactive; GASC1 inh: inactive; Pf Dd2 inh: inactive; T cruzi growth-1: inactive

What do the screens show for `C=CCC/C=N/NC(=O)CCCCCCC(=O)O`?
IDH1 mut inh: inactive

How did O=C(O)Cn1cc(C(=O)C2CCCCC2)c2ccccc21 do in these assays?
IDH1 mut inh: inactive

What do the screens show for `CC(=O)N(C)C[C@@H]1Oc2cc(C#CCN(C)C)ccc2S(=O)(=O)N([C@H](C)CO)C[C@H]1C`?
IDH1 mut inh: inactive; GASC1 inh: inactive; Pf Dd2 inh: inactive; T cruzi growth-1: inactive

Results for C[C@H]1CN([C@@H](C)CO)C(=O)c2cccc(NC(=O)c3ccncc3)c2O[C@@H]1CN(C)Cc1ccc(C(=O)Nc2ccccc2N)cc1 ?
IDH1 mut inh: inactive; GASC1 inh: inactive; Pf Dd2 inh: inactive; T cruzi growth-1: 98; T cruzi growth-2: 108; T cruzi growth-3: 101; NIH3T3 tox: inactive; 3T3 cytotox 2: 47

Results for C[C@@H]1CN([C@@H](C)CO)C(=O)c2cc(NC(=O)Nc3ccc4c(c3)OCO4)ccc2O[C@H]1CN(C)Cc1ccc(-c2ccccc2)cc1 ?
GASC1 inh: inactive; Pf Dd2 inh: inactive; T cruzi growth-1: 96; T cruzi growth-2: 102; T cruzi growth-3: inactive; NIH3T3 tox: inactive; 3T3 cytotox 2: 82
